Experiment [1] concerns Mus musculus. The experiment can be described thus: Compound was tested for its ability to enhance nonspecific resistance to expt. fungal infection in mice immunosuppressed with cyclophosphamide and infected with candida albicans at 3x100 mg/kg/day; survival increase = 3/6. Type of experiment: functional. Summed up: (§1)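 Groups of 10 mice in a controlled room. Test substance or vehicle (distilled water) was given ip on days 1, 3 and 5. Cyclophosphamide 30 mg/kg po was given on days 2, 4 and 6. One hour after the last cyclophosphamide dose, mice were challenged with C. albicans at a level set for 70–90% mortality within 10 days in vehicle controls. Survival over 10 days was scored as (treated − CP-only survivors)/(unsuppressed control − CP-only survivors).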

The subject of experiment [2] is Mus musculus. The experiment can be described thus: Compound was tested for its ability to enhance nonspecific resistance to expt. fungal infection in mice immunosuppressed with cyclophosphamide and infected with candida albicans at 3x1 mg/kg/day; survival increase = 1/6. Type of experiment: functional. The method in brief:
as §1

Experiment [3] relates to Mus musculus. The experiment can be described thus: Compound was tested for its ability to enhance nonspecific resistance to expt. fungal infection in mice immunosuppressed with cyclophosphamide and infected with candida albicans at 3x10 mg/kg/day; survival increase = 3/6. Type of experiment: functional. Summed up: as §1
For experiment [4], the system named is Mus musculus. Kind of experiment: Compound was tested for its ability to enhance nonspecific resistance to expt. fungal infection in mice immunosuppressed with cyclophosphamide and infected with candida albicans at 3x 0.1 mg/kg/day; survival increase = 2/6. Format: functional. Summed up:
as §1

The test system of experiment [5] is Mus musculus. Kind of experiment: Compound was tested for its ability to enhance nonspecific resistance to expt. fungal infection in mice immunosuppressed with cyclophosphamide and infected with candida albicans at 3x100 mg/kg/day; survival increase = 2/6. Type of experiment: functional. The method in brief:
as §1

The test system of experiment [6] is Mus musculus. The experiment can be described thus: Compound was tested for its ability to enhance nonspecific resistance to expt. fungal infection in mice immunosuppressed with cyclophosphamide and infected with candida albicans at 3x 0.1 mg/kg/day; survival increase = 0/6. Type of experiment: functional. The method in brief: as §1
Experiment [7] concerns Mus musculus. Kind of experiment: Compound was tested for its ability to enhance nonspecific resistance to expt. fungal infection in mice immunosuppressed with cyclophosphamide and infected with candida albicans at 3x1 mg/kg/day; survival increase = 0/6. Format: functional. The method in brief:
as §1

Experiment [8] has as its system Mus musculus. Kind of experiment: Compound was tested for its ability to enhance nonspecific resistance to expt. fungal infection in mice immunosuppressed with cyclophosphamide and infected with candida albicans at 3x10 mg/kg/day; survival increase = 0/6. Format: functional. Summed up: as §1
Experiment [9] deals with Mus musculus. Kind of experiment: Compound was tested for its ability to enhance nonspecific resistance to expt. fungal infection in mice immunosuppressed with cyclophosphamide and infected with candida albicans at 3x10 mg/kg/day; survival increase = 2/6. Format: functional. Summed up: as §1
Experiment [10] has as its system Mus musculus. The experiment can be described thus: Compound was tested for its ability to enhance nonspecific resistance to expt. fungal infection in mice immunosuppressed with cyclophosphamide and infected with candida albicans at 3x 0.1 mg/kg/day;survival increase = 0/6. Format: functional. The method in brief:
as §1

Experiment [11] deals with Mus musculus. Kind of experiment: Compound was tested for its ability to enhance nonspecific resistance to expt. fungal infection in mice immunosuppressed with cyclophosphamide and infected with candida albicans at 3x100 mg/kg/day; survival increase = 1/6. Format: functional. Summed up:
as §1

For experiment [12], the species on record is Mus musculus. The experiment can be described thus: Compound was tested for blast transformation ability of lymphocytes, stimulated in vitro with Concanavalin A expressed as amount of [3H]thymidine incorporated in lymphocyte DNA at 2.5 microg daily dose in mouse. Type of experiment: functional. Summed up:
(§2)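 Female HAN–NmRi mice (3–4 weeks, 17–20 g) got 1 mL thioglycolate ip, then the dose in 0.5 mL ip one hour later, repeated on days 2 and 3. On day 4, spleen lymphocytes were taken at 1 × 10^6/mL in RPMI 1640 with 10% FCS and stimulated with Con A at 16, 8 or 4 μg/mL for 2 days at 37 °C, 5% CO2. [3H]thymidine was then added for 16 h and counted by β-counter. Results are cpm, n = 5.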

For experiment [13], the species on record is Mus musculus. Kind of experiment: Compound was tested for immunomodulatory effect on macrophage activation without costimulation with PMA measured as UV absorption difference with test sample at 0.25 microg daily dose and blank/mg of cell protein in mouse. Type of experiment: functional. Summed up: (§3)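 Female HAN–NmRi mice got thioglycolate ip plus the dose ip (0.5 mL) daily for 3 days and were killed on day 4. Peritoneal cells were washed out, erythrocytes lysed hypo-osmotically, and cells plated at 1.5 × 10^6/mL. They adhered for 2 h and nonadherent cells were rinsed off. Macrophages were given 160 μM ferricytochrome c in HBSS, with or without 200 nM PMA; the blank added 340 U/mL SOD. After 90 min at 37 °C, absorbance was read at […].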

The species named for experiment [14] is Mus musculus. Kind of experiment: Compound was tested for immunomodulatory effect on macrophage activation with costimulation with PMA measured as UV absorption difference with test sample at 0.25 microg daily dose and blank/mg of cell protein in mouse. Type of experiment: functional. Summed up: as §3
For experiment [15], the species on record is Mus musculus. Kind of experiment: Compound was tested for its effect on number of T cells at 0.25 microg daily dose in mouse. Format: functional, T-cell. The method in brief:
(§4)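 Female HAN–NmRi mice (3–4 weeks) got thioglycolate ip and the dose ip in 0.5 mL on days 1–3, and spleens were taken on day 4. B cells were stained with FITC goat anti-mouse IgG. T cells were stained with rat anti-Thy-1 and then FITC goat anti-rat Ig. Cells were counted by fluorescence microscopy and reported in millions as mean ± SEM with p values.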

The species entered for experiment [16] is Mus musculus. Kind of experiment: Compound was tested for blast transformation ability of lymphocytes, stimulated in vitro with Concanavalin A expressed as amount of [3H]-thymidine incorporated in lymphocyte DNA at 0.25 microg daily dose in mouse. Type of experiment: functional. Summed up:
as §2

The species named for experiment [17] is Mus musculus. Kind of experiment: Compound was tested for its effect on number of B-cells at 2.5 microg daily dose in mouse. Type of experiment: functional, B-cell. Summed up: as §4
The species named for experiment [18] is Mus musculus. Kind of experiment: Compound was tested for its effect on number of peritoneal macrophages at 2.5 microg daily dose in mouse. Type of experiment: functional. Summed up:
(§5)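 Female HAN–NmRi mice got thioglycolate ip and the dose ip (0.5 mL) daily for 3 days. On day 4, peritoneal cells were washed out with ice-cold RPMI 1640. Macrophages were counted with trypan blue in a Neubauer chamber, excluding contaminating cells by morphology, and reported in millions as mean ± SEM.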

The species named for experiment [19] is Mus musculus. The experiment can be described thus: Compound was tested for its effect on number of total spleen cells at 2.5 microg daily dose in mouse. Type of experiment: functional. The method in brief:
as §4

Experiment [20] is filed under the species Mus musculus. Kind of experiment: Compound was tested for its effect on number of total spleen cells at 0.25 microg daily dose in mouse. Format: functional. The method in brief:
as §4

The species entered for experiment [21] is Mus musculus. Kind of experiment: Compound was tested for its effect on number of B-cells at 0.25 microg daily dose in mouse. Type of experiment: functional, B-cell. The method in brief:
as §4

The species named for experiment [22] is Mus musculus. Kind of experiment: Compound was tested for its effect on number of B-cells at 25 microg daily dose in mouse. Format: functional, B-cell. Summed up:
as §4

Experiment [23] is filed under the species Mus musculus. Kind of experiment: Compound was tested for immunomodulatory effect on macrophage activation without costimulation with PMA measured as UV absorption difference with test sample at 25 microg daily dose and blank/mg of cell protein in mouse. Type of experiment: functional. Summed up: as §3
For experiment [24], the species on record is Mus musculus. The experiment can be described thus: Compound was tested for immunomodulatory effect on macrophage activation without costimulation with PMA measured as UV absorption difference with test sample at 2.5 microg daily dose and blank/mg of cell protein in mouse. Format: functional. Summed up:
as §3

The species named for experiment [25] is Mus musculus. The experiment can be described thus: Compound was tested for immunomodulatory effect on macrophage activation with costimulation with PMA measured as UV absorption difference with test sample at 2.5 microg daily dose and blank/mg of cell protein in mouse. Type of experiment: functional. The method in brief:
as §3

Experiment [26] is filed under the species Mus musculus. The experiment can be described thus: Compound was tested for its effect on number of T cells at 2.5 microg daily dose in mouse. Format: functional, T-cell. The method in brief:
as §4

For experiment [27], the species on record is Mus musculus. Kind of experiment: Compound was tested for its effect on number of T cells at 25 microg daily dose in mouse. Format: functional, T-cell. Summed up:
as §4

Experiment [28] is filed under the species Mus musculus. The experiment can be described thus: Compound was tested for its effect on number of peritoneal macrophages at 0.25 microg daily dose in mouse. Format: functional. The method in brief: as §5
For experiment [29], the species on record is Mus musculus. The experiment can be described thus: Compound was tested for blast transformation ability of lymphocytes, stimulated in vitro with Concanavalin A expressed as amount of [3H]thymidine incorporated in lymphocyte DNA at 25 microg daily dose in mouse. Format: functional. The method in brief:
as §2

For experiment [30], the species on record is Mus musculus. Kind of experiment: Compound was tested for immunomodulatory effect on macrophage activation with costimulation with PMA measured as UV absorption difference with test sample at 25 microg daily dose and blank/mg of cell protein in mouse. Format: functional. The method in brief: as §3
The species entered for experiment [31] is Mus musculus. Kind of experiment: Compound was tested for its effect on number of total spleen cells at 25 microg daily dose in mouse. Format: functional. Summed up: as §4
For experiment [32], the species on record is Mus musculus. The experiment can be described thus: Compound was tested for its effect on number of peritoneal macrophages at 25 microg daily dose in mouse. Type of experiment: functional. The method in brief: as §5

Regarding `CC(=O)N[C@@H]1CCCC[C@H]1OCC(=O)N[C@@H](C)C(=O)N[C@H](CCC(=O)O)C(=O)O`, the Survival increase in the experiment with Mus musculus [1] was determined as 3; with Mus musculus [2], 1; with Mus musculus [3], 3; in the experiment with Mus musculus [4], 2.

Turning to `C[C@H](NC(=O)C1(C)OC2(C)CCCCC2(C)NC1=O)C(=O)N[C@H](CCC(=O)O)C(=O)O` (some centres not stated), the Survival increase in the experiment with Mus musculus [5] came out at 2; in the experiment with Mus musculus [6], 0; in the experiment with Mus musculus [7] it was 0; in the experiment with Mus musculus [8] it was 0.

For the compound `CC(=O)N[C@H]1CCCC[C@@H]1OCC(=O)N[C@@H](C)C(=O)N[C@H](CCC(=O)O)C(=O)O`, the Survival increase in the experiment on Mus musculus [5] is 2; with Mus musculus [6] it was 0; with Mus musculus [9] it was 2; in the experiment on Mus musculus [2], 1.

As for `CC(=O)N[C@H]1CCCC[C@@H]1OCC(=O)N[C@@H](C)C(=O)N[C@H](CCC(=O)O)C(N)=O`, the Survival increase in the experiment on Mus musculus [10] is listed as 0; in the experiment with Mus musculus [7], 0; in the experiment on Mus musculus [11] it was 1; with Mus musculus [8], 0.

Consider `CC(=O)NC1CCCCC1OCC(=O)N[C@@H](C)C(=O)N[C@H](CCC(=O)O)C(=O)O` (some centres not stated), for which the “Amount of [3H]thymidine” value is 16830 c.p.m in the experiment listed under Mus musculus [12], 10780 c.p.m in the experiment filed under Mus musculus [16] and 25990 c.p.m in the experiment filed under Mus musculus [29]. Moreover, the Macrophage activation in the experiment filed under Mus musculus [13] turned out to be 237; in the experiment listed under Mus musculus [14], 1298; in the experiment filed under Mus musculus [23] it was 489; in the experiment filed under Mus musculus [24], 431; in the experiment listed under Mus musculus [25] it was 1494; in the experiment filed under Mus musculus [30] it was 1709. For the same compound, the Number in the experiment listed under Mus musculus [15] is recorded as 11.7 millions; in the experiment filed under Mus musculus [17], 23.76 millions; in the experiment filed under Mus musculus [18], 2.87 millions; in the experiment filed under Mus musculus [19], 8.14 millions; in the experiment filed under Mus musculus [20], 5.66 millions; in the experiment filed under Mus musculus [21] it was 18.42 millions. The Number in the experiment filed under Mus musculus [22] was determined as 20.5 millions; in the experiment filed under Mus musculus [26] it was 12.88 millions; in the experiment listed under Mus musculus [27], 9.72 millions; in the experiment listed under Mus musculus [28], 2.58 millions; in the experiment listed under Mus musculus [31] it was 9.93 millions; in the experiment listed under Mus musculus [32] it was 0.92 millions.

Values taken from ChEMBL document CHEMBL1131471, “N-[trans-2-[[2'-(acetylamino)cyclohexyl]oxy]acetyl]-L-alanyl-D-glutamic acid: a novel immunologically active carbocyclic muramyl dipeptide analogue” (1998).
